Consider 2 compounds from ChEMBL document CHEMBL1122917, “Vinblastin-23-oyl amino acid derivatives: chemistry, physicochemical data, toxicity, and antitumor activities against P388 and L1210 leukemias” (J Med Chem, 1985).

Common to all, as to format: functional
In assay [1] the test system is Mus musculus. The assay is described as follows: Number of survivors on 60th day at dose 80 mg/kg/day in 8 mice implanted with P388 leukemia cell line; 0/8.
Assay [2] deals with Mus musculus. The assay is described as follows: Number of survivors on 30th day at dose 80 mg/kg/day in 8 mice implanted with P388 leukemia cell line; 0/8.
The subject of assay [3] is Mus musculus. The assay is described as follows: Number of survivors on 30th day at dose 40 mg/kg/day in 10 mice implanted with P388 leukemia cell line; 0/10.
Assay [4] relates to Mus musculus. The assay is described as follows: Percent increase in life span at dose 60 mg/kg/day in 10 mice implanted with P388 leukemia cell line. In a few lines: (§1)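 Female DBA2 mice inoculated iv on day 0 with 10^4 P388 cells; single iv treatment on day 1 with drug as sulfate salt in physiological saline. Survival followed; %ILS from all deaths and survivors as (T/C × 100) − 100, maximal MST 30 days; survivors counted on days 30 and 60. Most experiments confirmed three times.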

Assay [5] deals with Mus musculus. The assay is described as follows: Percent increase in life span at dose 80 mg/kg/day in 10 mice implanted with P388 leukemia cell line. In a few lines: as §1
The test system of assay [6] is Mus musculus. The assay is described as follows: Number of survivors on 60th day at dose 60 mg/kg/day in 10 mice implanted with P388 leukemia cell line; 0/10. In a few lines: as §1
The subject of assay [7] is Mus musculus. The assay is described as follows: Percent increase in life span at dose 40 mg/kg/day in 10 mice implanted with P388 leukemia cell line. The essentials:
as §1

The subject of assay [8] is Mus musculus. The assay is described as follows: Number of survivors on 60th day at dose 40 mg/kg/day in 10 mice implanted with P388 leukemia cell line; 0/10.
Assay [9] concerns Mus musculus. The assay is described as follows: Number of survivors on 30th day at dose 60 mg/kg/day in 10 mice implanted with P388 leukemia cell line; 0/10.
For assay [10], the system named is Mus musculus. The assay is described as follows: Percent increase in life span at dose 5 mg/kg/day in 10 mice implanted with P388 leukemia cell line. The essentials:
as §1

For assay [11], the system named is Mus musculus. The assay is described as follows: Number of survivors on 30th day at dose 7.5 mg/kg/day in 10 mice implanted with P388 leukemia cell line; 0/10.
Assay [12] deals with Mus musculus. The assay is described as follows: Number of survivors on 30th day at dose 10 mg/kg/day in 10 mice implanted with P388 leukemia cell line; 0/10.
Assay [13] deals with Mus musculus. The assay is described as follows: Percent increase in life span at dose 10 mg/kg/day in 10 mice implanted with P388 leukemia cell line. In a few lines: as §1
Assay [14] deals with Mus musculus. The assay is described as follows: Number of survivors on 60th day at dose 10 mg/kg/day in 10 mice implanted with P388 leukemia cell line; 0/10.
Assay [15] relates to Mus musculus. The assay is described as follows: Number of survivors on 30th day at dose 5 mg/kg/day in 10 mice implanted with P388 leukemia cell line; 0/10.
Assay [16] concerns Mus musculus. The assay is described as follows: Number of survivors on 60th day at dose 7.5 mg/kg/day in 10 mice implanted with P388 leukemia cell line; 0/10.
In assay [17] the test system is Mus musculus. The assay is described as follows: Number of survivors on 60th day at dose 5 mg/kg/day in 10 mice implanted with P388 leukemia cell line; 0/10.
Assay [18] has as its system Mus musculus. The assay is described as follows: Percent increase in life span at dose 7.5 mg/kg/day in 10 mice implanted with P388 leukemia cell line.

As to `CCCCCCCCOC(=O)[C@H](CC(C)C)NC(=O)[C@@]1(O)[C@H](O)[C@]2(CC)C=CCN3CC[C@@]4(c5cc([C@@]6(C(=O)OC)C[C@H]7C[N@](CCc8c6[nH]c6ccccc86)C[C@](O)(CC)C7)c(OC)cc5N(C)[C@@]14C)[C@@H]32`, the Survivors with Mus musculus [1], in the assay on Mus musculus [2], with Mus musculus [3], with Mus musculus [6], in the assay on Mus musculus [8] and in the assay with Mus musculus [9] was 0 in each case. In addition, the ILS at 60 mg/kg/day in the assay with Mus musculus [4] is 7.8%. The ILS at 80 mg/kg/day in the assay on Mus musculus [5] worked out at 9.5%. Also, the ILS at 40 mg/kg/day in the assay on Mus musculus [7] is -0.9%.

For `CCOC(=O)[C@H](CO)NC(=O)[C@@]1(O)[C@H](O)[C@]2(CC)C=CCN3CC[C@@]4(c5cc([C@@]6(C(=O)OC)C[C@H]7C[N@](CCc8c6[nH]c6ccccc86)C[C@](O)(CC)C7)c(OC)cc5N(C)[C@@]14C)[C@@H]32`, the ILS at 5 mg/kg/day in the assay on Mus musculus [10] came out at 16%. Also, the Survivors with Mus musculus [11], in the assay with Mus musculus [12], with Mus musculus [14], with Mus musculus [15], in the assay with Mus musculus [16] and in the assay with Mus musculus [17] was 0 each time. Moreover, in the assay with Mus musculus [13], the ILS at 10 mg/kg/day was determined as 32%. In the assay with Mus musculus [18], the ILS at 7.5 mg/kg/day is 26%.
